Results from ChEMBL document CHEMBL1629709, “Inhibition of melanogenesis and oxidation by protocatechuic acid from Origanum vulgare (oregano)” (J Nat Prod, 2010).
Values after ≈ are worked out from the molar mass of the structure shown. Active and inactive are the calls of the source. The calls are words filed in the database; no cut-off is given here.

Key:
[1] = test system: Hs68; assay: Cytotoxicity against human HS68 cells up to 100 ug/ml after 72 hrs by MTT assay; format: cell-based; conditions: hs68, 72 h
Outline: (§1)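 B16 or Hs68 cells (1 × 10^4/well) seeded ≥24 h in DMEM with 10% FBS, then treated 72 h with 0, 5, 10, 20, 50, 100 µg/mL. MTT (0.5 mg/mL) for 4 h, formazan dissolved in DMSO, A570 read. Viability given as % of 0.1% DMSO vehicle culture; independent triplicates, mean ± SD.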

[2] = target: T1, Tyrosinase (Mus musculus) (UniProt P11344); assay: Inhibition of DOPA oxidase activity of tyrosinase in mouse B16 cells at 10 to 20 ug/ml after 72 hrs by colorimetry; format: cell-based
T1 sequence (whole entry): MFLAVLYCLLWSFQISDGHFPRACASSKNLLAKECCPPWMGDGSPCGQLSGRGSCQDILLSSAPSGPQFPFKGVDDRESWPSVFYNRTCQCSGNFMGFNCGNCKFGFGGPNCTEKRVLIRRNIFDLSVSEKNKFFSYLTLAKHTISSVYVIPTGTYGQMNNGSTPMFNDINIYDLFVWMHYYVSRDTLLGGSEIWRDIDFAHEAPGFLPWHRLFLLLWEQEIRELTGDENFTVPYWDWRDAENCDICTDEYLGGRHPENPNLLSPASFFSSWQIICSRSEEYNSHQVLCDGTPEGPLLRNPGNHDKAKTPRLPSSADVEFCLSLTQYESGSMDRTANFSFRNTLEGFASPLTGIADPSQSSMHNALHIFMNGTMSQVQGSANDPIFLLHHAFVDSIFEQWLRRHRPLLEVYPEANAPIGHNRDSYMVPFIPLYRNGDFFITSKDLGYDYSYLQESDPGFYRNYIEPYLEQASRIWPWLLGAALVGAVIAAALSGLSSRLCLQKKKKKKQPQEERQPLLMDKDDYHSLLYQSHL
Outline: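 B16 cells (1 × 10^5 cells/mL) plated ≥24 h, then α-MSH (1 µM) alone or with 10 or 20 µg/mL agent for 72 h. Lysed in 50 mM sodium phosphate pH 6.8 with 1% Triton X-100 and freeze-thawed. Substrate of 6.3 mM MBTH, 1.1 mM DOPA, pH 7.1 buffer with 4% DMF added. 37 °C for 4 h, A508 read against α-MSH control; independent triplicates.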

[3] = test system: B16; assay: Cytotoxicity against mouse B16 cells up to 100 ug/ml after 72 hrs by MTT assay; format: cell-based; conditions: b16, 72 h; outline: as §1
[4] = target: T1, Tyrosinase (Mus musculus); assay: Inhibition of tyrosinase in mouse B16 cells at 10 to 20 ug/ml after 72 hrs by spectrophotometry; format: cell-based
Outline: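 B16 cells (1 × 10^5 cells/mL) plated ≥24 h, then α-MSH (1 µM) alone or with 10 or 20 µg/mL agent for 72 h. Lysed in 50 mM sodium phosphate pH 6.8 with 1% Triton X-100 and freeze-thawed. 100 µL of 10 mM DOPA added, 37 °C for 4 h, DOPA oxidation read at A475 against α-MSH control; independent triplicates.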

[5] = Antioxidant activity in mouse BNL-CL2 cells assessed as inhibition of H2O2-induced ROS production at 20 ug/ml by DCFHDA assay; format: functional; conditions: BNL CL.2, values are per cent of control
Outline: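 BNLCL2 cells (1 × 10^5 cells/mL) exposed 24 h to 20 µg/mL agent. Detached, washed, loaded with 10 µM DCFH-DA in PBS for 30 min at 37 °C, then stimulated with 0.1 mM H2O2 for 30 min at 37 °C. DCF fluorescence read at ex 504/em 524 nm against H2O2-treated cells. Independent triplicates.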

[6] = test system: Radical scavenging activity; assay: Antioxidant activity assessed as DPPH radical scavenging activity at 100 ug/ml after 30 mins; format: functional
Outline: (§2)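 Sample (100 µL) added to 900 µL of 0.1 mM ethanolic DPPH and kept 30 min in the dark, then A517 read. Scavenging (%) = (1 − Asample/Acontrol) × 100. Control lacks test agent; ascorbic acid used as standard. EC50 estimated from the % inhibition versus concentration plot; mean ± SD, n = 3.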

[7] = test system: Radical scavenging activity; assay: Antioxidant activity assessed as DPPH radical scavenging activity at 5 ug/ml after 30 mins; format: functional; outline: as §2
[8] = test system: Radical scavenging activity; assay: Antioxidant activity assessed as DPPH radical scavenging activity after 30 mins; format: functional; outline: as §2
[9] = Antioxidant activity assessed as trolox equivalent of ABTS radical scavenging activity after 12 to 16 hrs; format: functional
Outline: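 ABTS (7 mM) oxidized with 2.45 mM potassium persulfate (final) in the dark at room temperature for 12–16 h. Diluted with ethanol to A734 0.70 ± 0.02 at 30 °C. 0.1 mL sample added to 2.9 mL, 20 min at 30 °C, A734 read. TEAC reported as mg Trolox/g, from the concentration giving the same absorbance change as 1 mg Trolox.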

[10] = test system: Radical scavenging activity; assay: Antioxidant activity assessed as DPPH radical scavenging activity at 20 ug/ml after 30 mins; format: functional; outline: as §2
[11] = test system: Radical scavenging activity; assay: Antioxidant activity assessed as DPPH radical scavenging activity at 10 ug/ml after 30 mins; format: functional; outline: as §2
[12] = test system: Radical scavenging activity; assay: Antioxidant activity assessed as DPPH radical scavenging activity at 1 ug/ml after 30 mins; format: functional; outline: as §2
[13] = test system: B16; assay: Antimelanogenic activity in mouse B16 cells assessed as decrease in tyrosinase expression at 20 ug/ml after 72 hrs by Western blotting; format: functional, cell-based
Outline: (§3)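 B16 cells (1 × 10^5 cells/mL) given α-MSH (1 µM) alone as control or α-MSH plus 20 µg/mL compound, 72 h. Lysis at 4 °C for 20 min in Tris-HCl pH 7.5 buffer with 1% Triton X-100, EGTA, NaCl and PMSF. 40 µg protein run on 12.5% SDS-PAGE and transferred to nitrocellulose. Blocked in 5% skim milk. Probed with target and β-actin antibodies, HRP secondary, ECL detection.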

[14] = test system: B16; assay: Antimelanogenic activity in mouse B16 cells assessed as decrease in MITF expression at 20 ug/ml after 72 hrs by Western blotting; format: functional, cell-based; outline: as §3
[15] = test system: B16; assay: Antimelanogenic activity in mouse B16 cells assessed as decrease in MITF expression at 20 ug/ml after 72 hrs by flow cytometry assay; format: functional; conditions: B16, 72 h
Outline: (§4)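 B16 cells (1 × 10^5 cells/mL) given α-MSH (1 µM) alone or with 20 µg/mL compound for 72 h. Mouse primary antibodies (1:300) 45 min at 4 °C, FITC anti-mouse IgG (1:500) 30 min at 4 °C. Read by flow cytometry against a normal mouse IgG1 isotype control; n = 3.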

[16] = test system: B16; assay: Antimelanogenic activity in mouse B16 cells assessed as inhibition of alpha-MSH-induced melanin formation after 72 hrs by spectrophotometry; format: functional, cell-based
Outline: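 B16 cells (1 × 10^5 cells/mL) grown 24 h, then α-MSH (1 µM) plus 10 or 20 µg/mL compound in phenol red-free DMEM for 72 h. Melanin released into the medium read at OD 405 nm and expressed as % of 0.1% DMSO vehicle control. Independent triplicate experiments, mean ± SD.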

[17] = test system: B16; assay: Antimelanogenic activity in mouse B16 cells assessed as decrease in TRP1 expression at 20 ug/ml after 72 hrs by flow cytometry assay; format: functional; conditions: B16, 72 h; outline: as §4
[18] = test system: B16; assay: Effect on nuclear morphology of mouse B16 cells at 20 ug/ml after 72 hrs by Hoechst 33342 staining in presence of alpha-MSH; format: ADME, cell-based; conditions: b16, 72 h
Outline: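 B16 cells (1 × 10^5 cells/mL) given α-MSH (1 µM) alone or with 20 µg/mL compound for 72 h. Fixed in 4% paraformaldehyde, nuclei stained with 0.1 µg/mL Hoechst 33342, and viewed by inverted fluorescence microscopy (200×).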

[19] = test system: B16; assay: Antimelanogenic activity in mouse B16 cells assessed as decrease in TRP1 expression at 20 ug/ml after 72 hrs by Western blotting; format: functional, cell-based; outline: as §3
[20] = test system: Brain; assay: Antioxidant activity in mouse brain assessed as Fe2+/ascorbate-induced lipid peroxidation up to 100 ug/ml by TBARS assay relative to control
[21] = test system: B16; assay: Antimelanogenic activity in mouse B16 cells assessed as decrease in tyrosinase expression at 20 ug/ml after 72 hrs by flow cytometry assay; format: functional; conditions: B16, 72 h; outline: as §4
[22] = Antioxidant activity assessed as inhibition of Fe2+/ascorbate-induced lipid peroxidation by TBA assay; format: functional
Outline: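 Commercial liposomes (225–250 nm) with 10 mM FeSO4 and 10 mM ascorbic acid (11 µL each) plus compound in 50 mM sodium phosphate buffer pH 7.4, 2.5 mL final volume, 37 °C for 1 h. Stopped with TBA/TCA and EDTA, then heated at 100 °C for 20 min. Centrifuged and MDA adduct read at A532. Four replicates; inhibition (%) = (1 − Asample/Acontrol) × 100.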

[23] = Antioxidant activity assessed as ferrous ion chelating effect after 10 mins; format: functional
Outline: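 Ferrozine method. 10 µL sample with 20 µL of 2 mM FeCl2 for 5 min, then 40 µL of 5 mM ferrozine added and volume brought to 1 mL with water. Shaken and held 10 min at room temperature, A562 read. EDTA as positive control. Chelation (%) = (1 − Asample/Acontrol) × 100.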

[24] = test system: B16; assay: Antimelanogenic activity in mouse B16 cells assessed as decrease in MCIR expression at 20 ug/ml after 72 hrs by flow cytometry assay; format: functional; conditions: B16, 72 h; outline: as §4
[25] = test system: B16; assay: Antimelanogenic activity in mouse B16 cells assessed as decrease in TRP2 expression at 20 ug/ml after 72 hrs by Western blotting; format: functional, cell-based; outline: as §3
[26] = test system: B16; assay: Antimelanogenic activity in mouse B16 cells assessed as decrease in MC1R expression at 20 ug/ml after 72 hrs by Western blotting; format: functional, cell-based; outline: as §3
[27] = Antioxidant activity assessed as reducing capacity of the compound up to 100 ug/ml after 20 mins; format: functional
Outline: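 Sample (0.2 mL; 0, 1, 5, 10, 20, 100 µg/mL) mixed with sodium phosphate buffer pH 6.6 and 1% potassium ferricyanide, 50 °C for 20 min. 10% TCA added, centrifuged at 10000g for 10 min. Upper layer mixed with water and 0.1% FeCl3. A700 taken directly as reducing power; ascorbic acid standard; mean ± SD, n = 3.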

[28] = test system: Liver; assay: Antioxidant activity in mouse liver assessed as inhibition of Fe2+/ascorbate-induced lipid peroxidation up to 20 ug/ml by TBARS assay relative to control; format: functional, tissue-based
Outline: (§5)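 Male ICR mice, 7 weeks, 30–35 g. Liver or brain homogenized 1:1 (w/v) in ice-cold 40 mM Tris-HCl pH 7.4 and spun at 3000g. Supernatant incubated with sample (20 or 100 µg/mL), 10 µM FeSO4 and 0.1 mM ascorbic acid, 37 °C for 1 h. TCA then TBA added, 80 °C for 20 min, A532 of MDA-TBA read with MDA standard; % inhibition versus control.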

[29] = test system: Liver; assay: Antioxidant activity in mouse liver assessed as inhibition of Fe2+/ascorbate-induced lipid peroxidation up to 100 ug/ml by TBARS assay relative to control; format: functional, tissue-based; outline: as §5
[30] = test system: B16; assay: Antimelanogenic activity in mouse B16 cells assessed as decrease in TRP2 expression at 20 ug/ml after 72 hrs by flow cytometry assay; format: functional; conditions: B16, 72 h; outline: as §4

inhibition [2] | inhibition [4] | EC50 [8] | EC50 [9] | SMILES | Activity [1] | Activity [3] | response, % of control at 20 µg/mL [5] | Activity [6] | Activity [7] | Activity [10] | Activity [11] | Activity [12] | also measured
30.9% | 33.1% |  |  | OC[C@H]1O[C@@H](Oc2ccc(O)cc2)[C@H](O)[C@@H](O)[C@@H]1O [ARBUTIN] | Toxic | Toxic |  |  |  |  |  |  | 
41.7% | 29.8% | 4.2 µg/mL (≈ 23.8 µM) | 4.9 µg/mL | O=C1O[C@H]([C@@H](O)CO)C(O)=C1O [ASCORBIC ACID] | Toxic | Toxic | 102% | 87.6% | 62.5% | 81.4% | 71.3% | 0% | 
57.4% | 22.2% | 2.1 µg/mL (≈ 13.6 µM) | 4 µg/mL | O=C(O)c1ccc(O)c(O)c1 [PROTOCATECHUIC ACID] | Non-toxic | Non-toxic | 85.1% | 82.7% | 68.4% | 74.6% | 70.4% | 43% | inhibition [13]: Active; inhibition [14]: Active; inhibition at 20 µg/mL [15]: 46.6%; inhibition [16]: Dose-dependent effect; inhibition at 20 µg/mL [17]: 54.6%; Activity [18]: Non-toxic; inhibition [19]: Active; MDA-TBA level relative to control [20]: 14.9%; inhibition at 20 µg/mL [21]: 34.8%; inhibition [22]: Dose-dependent effect; Activity [23]: inactive; inhibition at 20 µg/mL [24]: 21.1%; inhibition [25]: Active; inhibition [26]: Active; Activity [27]: inactive; Activity [28]: Dose-dependent effect; Activity [29]: Dose-dependent effect; inhibition at 20 µg/mL [30]: 29.3%
 |  |  |  | Cc1c(C)c2c(c(C)c1O)CCC(C)(C(=O)O)O2 (configuration not stated) [TROLOX] |  |  | 81.2% |  |  |  |  |  | 
